The values below come from ChEMBL document CHEMBL2384922, “Synthesis and evaluation of carbamoylmethylene linked prodrugs of BMS-582949, a clinical p38α inhibitor” (Bioorg Med Chem Lett, 2013).

Converted amounts (≈) assume the structure as drawn. Where only a bound is given, the exact number is not on record here.

Data set [1] is described as follows: Half life of the compound at pH 7.4 at 37 degC by solution stability test. It is filed as physicochemical. Particulars: buffer. An outline of the steps:
(§1)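 Chemical stability in aqueous solution at 37 °C, at pH 1.0 or pH 7.4. Half-life determined for each condition, in hours.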

The nature of data set [2]: Aqueous solubility of the compound at pH 1. It is filed as physicochemical.
Data set [3] in a line: Aqueous solubility of the compound at pH 6.5. It is filed as physicochemical.
Data set [4] can be described thus: Half life of the compound at pH 1 at 37 degC by solution stability test. Particulars: buffer. It is filed as physicochemical. The essentials: as §1
Data set [5] is described as follows: Aqueous solubility of the compound at pH 4.6. It is filed as physicochemical.
The nature of data set [6]: Aqueous solubility of the compound at pH 3.1. Format: physicochemical.
Data set [7] concerns Rattus norvegicus. The data set can be described thus: Tmax in rat assessed as parent compound BMS-582949 at 142 mg/kg, po administered in 0.75% methocel vehicle as suspension. It is filed as ADME, organism-based. On the set-up: dose 142 mg/kg, route oral. Particulars: in vivo. An outline of the steps: (§2)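 Oral dosing to rats as a methocel suspension. Prodrug given at 142 mpk (equivalent to 100 mpk of parent); parent given at 100 mpk. Parent drug measured in plasma over 24 h, giving Cmax, Tmax and AUC0–24h. The prodrug itself was also monitored in plasma.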

The subject of data set [8] is Rattus norvegicus. Kind of data set: AUC (0 to 24 hrs) in rat assessed as parent compound BMS-582949 at 142 mg/kg, po administered in 0.75% methocel vehicle as suspension. Format: ADME, organism-based, Plasma. The arrangement: time < 24 hr, dose 142 mg/kg, route oral. Particulars: in vivo. An outline of the steps: as §2
The test system of data set [9] is Rattus norvegicus. Kind of data set: AUC (0 to 24 hrs) in rat assessed as parent compound BMS-582949 at 14.2 mg/kg, po administered in 1:1 PEG 300/water as vehicle. Format: ADME, organism-based, Plasma. On the set-up: time < 24 hr, dose 14.2 mg/kg, route oral. Particulars: in vivo. The essentials:
(§3)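 Oral dosing to rats as a solution in 1:1 PEG 300/water. Prodrug given at 14.2 mpk (equivalent to 10 mpk of parent); parent given at 10 mpk. Plasma levels of the parent drug measured over 24 h, giving Cmax, Tmax and AUC0–24h. The prodrug itself was also monitored in plasma.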

Data set [10] concerns Rattus norvegicus. Kind of data set: Cmax in rat assessed as parent compound BMS-582949 at 14.2 mg/kg, po administered in 1:1 PEG 300/water as vehicle. Format: ADME, organism-based. The arrangement: dose 14.2 mg/kg, route oral. The settings on record: in vivo. The essentials: as §3
The subject of data set [11] is Rattus norvegicus. Kind of data set: Cmax in rat assessed as parent compound BMS-582949 at 142 mg/kg, po administered in 0.75% methocel vehicle as suspension. It is filed as ADME, organism-based. The arrangement: dose 142 mg/kg, route oral. Particulars: in vivo. An outline of the steps:
as §2

The test system of data set [12] is Rattus norvegicus. Kind of data set: Tmax in rat assessed as parent compound BMS-582949 at 14.2 mg/kg, po administered in 1:1 PEG 300/water as vehicle. Format: ADME, organism-based. The arrangement: dose 14.2 mg/kg, route oral. Particulars: in vivo. The essentials:
as §3

The nature of data set [13]: Half life of the compound at pH 7.5 at 25 degC by solution stability test. It is filed as physicochemical. Particulars: buffer.
The nature of data set [14]: Tmax in rat at 100 mg/kg, po administered in 0.75% methocel vehicle as suspension. Particulars: in vivo. It is filed as ADME, organism-based. The arrangement: dose 100 mg/kg, route oral. The essentials:
as §2

A short description of data set [15]: AUC (0 to 24 hrs) in rat at 100 mg/kg, po administered in 0.75% methocel vehicle as suspension. The settings on record: plasma. The arrangement: time < 24 hr, dose 100 mg/kg, route oral. Format: ADME, organism-based. The essentials:
as §2

Data set [16] can be described thus: Cmax in rat at 100 mg/kg, po administered in 0.75% methocel vehicle as suspension. Format: ADME, organism-based. The arrangement: dose 100 mg/kg, route oral. The settings on record: in vivo. The essentials:
as §2

A short description of data set [17]: AUC (0 to 24 hrs) in rat at 10 mg/kg, po administered with 1:1 PEG 300/water as vehicle. It is filed as ADME, organism-based. On the set-up: time < 24 hr, dose 10 mg/kg, route oral. Particulars: plasma. An outline of the steps: as §3
Data set [18] can be described thus: Tmax in rat at 10 mg/kg, po administered with 1:1 PEG 300/water as vehicle. The settings on record: in vivo. The arrangement: dose 10 mg/kg, route oral. Format: ADME, organism-based. An outline of the steps: as §3
Data set [19] can be described thus: Cmax in rat at 10 mg/kg, po administered with 1:1 PEG 300/water as vehicle. Format: ADME, organism-based. The arrangement: dose 10 mg/kg, route oral. Particulars: in vivo. An outline of the steps: as §3

By half-life is commonly meant how long it takes for the measured level to halve. Lower therefore signals rapid decline. By solubility is commonly meant how much of the substance goes into solution per volume. A higher solubility goes with much dissolved substance. Turning to `CCCNC(=O)c1cn2ncnc(Nc3cc(C(=O)N(C(=O)OCOC(=O)/C=C/C(=O)O)C4CC4)ccc3C)c2c1C`, the half-life in [1] was 21.8 h; in data set [4] it was 34.5 h. Moreover, the solubility turned out to be 166 µg/mL (≈ 287 µM) in data set [2] and 1570 µg/mL (≈ 2710 µM) in [3].
In general, Tmax refers to the time from dosing to the highest level. The AUC is concentration integrated over time. For orientation: Cmax means the peak of the concentration-time curve. As to `CCCN(C(=O)OCOC(=O)/C=C/C(=O)O)C(=O)c1cn2ncnc(Nc3cc(C(=O)NC4CC4)ccc3C)c2c1C`, the solubility was determined as 367 µg/mL (≈ 634 µM) in [5], 1180 µg/mL (≈ 2040 µM) in [2], 105 µg/mL (≈ 181 µM) in [6] and 883 µg/mL (≈ 1530 µM) in [3]. The half-life in data set [1] is 38.5 h; in [4] it was 79.4 h. Further, the Tmax stood at 6 h with Rattus norvegicus [7] and 4 h in the data set on Rattus norvegicus [12]. Besides, the exposure (AUC) was determined as 213.9 µM·h in the data set with Rattus norvegicus [8] and 52 µM·h in the data set on Rattus norvegicus [9]. For the same compound, the maximum concentration (Cmax) stood at 4.6 µM in the data set on Rattus norvegicus [10] and 21.1 µM in the data set on Rattus norvegicus [11].
`CCCNC(=O)c1cn2ncnc(N(C(=O)OCOP(=O)(O)O)c3cc(C(=O)NC4CC4)ccc3C)c2c1C`: the half-life in data set [1] is less than 0.25 h; in data set [4], 8.5 h.
The like results for `CCCN(C(=O)OCOP(=O)(O)O)C(=O)c1cn2ncnc(Nc3cc(C(=O)NC4CC4)ccc3C)c2c1C` were, in that order, less than 0.25 h and 26.8 h.
The like results for `CCCNC(=O)c1cn2ncnc(Nc3cc(C(=O)N(C(=O)OCOP(=O)(O)O)C4CC4)ccc3C)c2c1C` were, in that order, less than 0.25 h and 20.5 h.
In data set [13], `COc1ccc(CCNC(=O)OCOP(=O)(O)O)cc1OC` gave a half-life of 1150 h.
On the same count and under the same terms, the figure for `O=C(OCOP(=O)(O)O)OC1Cc2ccccc2C1` is 0.967 h.
`CCCNC(=O)c1cn2ncnc(Nc3cc(C(=O)N(C(=O)OCOC(=O)[C@H](C)N)C4CC4)ccc3C)c2c1C.Cl`: the figures for the half-life in [1] and in data set [4] were less than 0.25 h and 3 h, respectively.
Consider `CCCNC(=O)c1cn2ncnc(N(C(=O)OCOC(=O)/C=C/C(=O)O)c3cc(C(=O)NC4CC4)ccc3C)c2c1C`, for which the half-life is 14.6 h in [1] and 129 h in data set [4]. Moreover, the solubility is 8 µg/mL (≈ 13.8 µM) in data set [2] and 1150 µg/mL (≈ 1990 µM) in [3].
In the case of `CCCNC(=O)c1cn2ncnc(N(C(=O)OCOC(=O)[C@H](C)N)c3cc(C(=O)NC4CC4)ccc3C)c2c1C.Cl.Cl`, the half-life in [1] was less than 0.25 h; in [4], 3.2 h.
Regarding `CCCN(C(=O)OCOC(=O)[C@H](C)N)C(=O)c1cn2ncnc(Nc3cc(C(=O)NC4CC4)ccc3C)c2c1C.Cl.Cl`, the half-life was less than 0.25 h in data set [1] and 3.2 h in data set [4].
The AUC(0-t) is the area under the concentration-time curve up to a stated or last time point. A higher AUC(0-t) goes with high exposure. `CCCNC(=O)c1cn2ncnc(Nc3cc(C(=O)NC4CC4)ccc3C)c2c1C` [BMS-582949]: the Tmax was 1.7 h in data set [14] and 1 h in data set [18]. In addition, the results for the area under the curve AUC(0-t) at 24 h in data set [15] and in data set [17] were 5.6 µM·h and 53.3 µM·h, respectively. For the same compound, the peak concentration (Cmax) stood at 0.8 µM in data set [16] and 6.5 µM in data set [19].
